Bioassay records from PubChem.
The list is not random: actives were taken first. Their share in the collection is about 3.9%.
M1 ag – human M1 muscarinic receptor agonists, primary screen, Fluo-8 calcium fluorescence, CHO-K1 cells, HTS; CHO-K1 hM1, agonist mode; 0% DMSO, 100% acetylcholine EC100; activation, % at 3 µM; 360,000 tested, 0.33% active; AID 588814, 2011;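 active means activation above the run's mean compound activation plus 3 SD, cut at about 16% in these data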;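 further: peak over basal fluorescence ratio within a 140 s kinetic read after compound addition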
Target sequence (P11229 whole entry, looked up): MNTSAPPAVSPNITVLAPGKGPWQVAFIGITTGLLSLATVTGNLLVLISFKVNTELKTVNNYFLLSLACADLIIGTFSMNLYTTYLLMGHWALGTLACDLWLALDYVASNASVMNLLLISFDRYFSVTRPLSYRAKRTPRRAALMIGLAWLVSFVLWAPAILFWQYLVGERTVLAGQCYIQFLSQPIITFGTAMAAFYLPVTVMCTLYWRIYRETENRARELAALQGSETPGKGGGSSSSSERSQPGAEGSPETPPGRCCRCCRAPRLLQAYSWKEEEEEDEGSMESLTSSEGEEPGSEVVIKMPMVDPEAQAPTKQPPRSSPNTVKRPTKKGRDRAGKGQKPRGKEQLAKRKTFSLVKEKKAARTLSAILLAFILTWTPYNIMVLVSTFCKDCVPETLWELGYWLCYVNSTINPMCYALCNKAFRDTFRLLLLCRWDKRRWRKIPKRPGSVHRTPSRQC
M1 PAM – human M1 muscarinic receptor positive allosteric modulators, primary screen, CHO-K1 cells, Fluo-8 calcium fluorescence, 1536-well. Muscarinic acetylcholine receptor M1 (Homo sapiens), P11229. CHO-K1 hM1, ACh EC20; 0% = ACh EC20, 100% = maximal ACh. activation, % at 3 µM. 360,000 tested, 0.088% active. AID 588819, 2011; in the data active means activation above about 19%, passing the limit was not always enough
m5-HT2A agonist – mouse Htr2a agonists via beta-arrestin recruitment, primary screen, cell-based, luminescence | 5-hydroxytryptamine receptor 2A (Mus musculus), P35363 | 360,000 tested, 0.66% active | AID 624169, 2012 | activation, % at 7.6 µM | CHO-K1 mHTR2A beta-arrestin complementation; percent of 30 µM serotonin response;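 active means activation above a run cutoff, the mean activation of all tested compounds plus 3 SD, cut at about 14% in these data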;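 further: 0% = plate median of compound wells and 100% = 30 µM serotonin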
TAAR1 antag – human TAAR1 antagonists, primary screen, Fluo-8 calcium fluorescence, CHO RD-HGA16 cells; antagonist; 360,000 tested, 1.5% active; inhibition, % at 3 µM; Trace amine-associated receptor 1 (Homo sapiens), Q96RJ0; AID 624466, 2012;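 active means inhibition above a per-plate cutoff, the mean inhibition of test compounds on that plate plus 3 SD, cut at about 49% in these data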;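 further: 0% = DMSO plus EC80 beta-PEA response and 100% = DMSO alone without agonist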
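Assay system: RD-HGA16 CHO cells with stable hTAAR1 and Gα16 / Reagent: EC80 β-phenethylamine stimulus / Doses: 3 µM, single point / Timing: dye loading 75 min at 37 °C, then 30 min room temperature / Measured by: Fluo-8 intracellular calcium dye fluorescence, real-time kinetic reads / Controls: vehicle wells and EC80 agonist wells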
TAAR1 agonist – human TAAR1 agonists, primary screen, Fluo-8 calcium fluorescence, CHO RD-HGA16 cells. Trace amine-associated receptor 1 (Homo sapiens), Q96RJ0. vehicle wells 0%, saturating PEA agonist 100%. activation, % at 3 µM. 360,000 tested, 0.99% active. AID 624467, 2012;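 active means activation above the mean activation of all test compounds in the run plus 3 SD, cut at about 38% in these data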
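test system = CHO RD-HGA16 cells carrying human TAAR1 plus Gα16 | schedule = 17-24 h seeding, 75 min 37 °C dye, 30 min RT | compound dosing = 3 µM single concentration | control set = DMSO and PEA EC100 | replicates = n 1 | signal = Fluo-8 fluorescence, 5 s baseline then 140 s kinetic read | measure = percent activation vs PEA EC100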
CHRM1 antagonist – human M1 muscarinic receptor antagonists, primary screen, CHO-K1 cells, Fluo-8 calcium fluorescence, 1536-well | CHO-K1 hM1, ACh EC80 antagonist | inhibition, % at 3 µM | 360,000 tested, 1.3% active;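 active means percent inhibition above its own plate's cutoff, namely the mean of that plate's compound wells plus 3 SD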;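 further: peak over basal fluorescence ratio during 140 s after agonist addition; 0% = ACh EC80 plus DMSO and 100% = DMSO alone without agonist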
OPRM1 ag – OPRM1 agonists via beta-arrestin recruitment, confirmation, counter-screen for mouse HTR2A agonist project, cell-based, luminescence, single concentration; shares compounds with m5-HT2A agonist; U2OS OPRM1 beta-arrestin PathHunter; DMSO 0%, DAMGO 9.3 µM 100%; activation, % at 9.3 µM; 2,300 tested, 5.3% active;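 active means mean activation above the mean of DMSO-only wells plus 3 SD, cut at about 0.5% in these data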
m5-HT2A ag conf – mouse HTR2A agonists, beta-arrestin recruitment, confirmation, cell-based, luminescence, CHO-K1 PathHunter, triplicate; shares compounds with m5-HT2A agonist; DMSO 0%, 30 µM serotonin 100%; activation, % at 7.6 µM; 2,300 tested, 19% active; AID 624381, 2012;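 active means mean activation across triplicates above the hit threshold derived in the original primary screen, cut at about 15% in these data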
* marks the source's active call; other numbers are inactive results; . = not tested or not shown.

SMILES	M1 ag	M1 PAM	m5-HT2A agonist	TAAR1 antag	TAAR1 agonist	CHRM1 antagonist	OPRM1 ag	m5-HT2A ag conf
CC(=O)NCc1ccc2[nH]c(C)cc2c1	-2.7	5.5	17.0*	0.2	0.4	-3.1	-0.7	-0.1
COc1ccc(S(=O)(=O)NC(C)C(=O)NCc2cccnc2)cc1C (stereo unspecified)	0.3	13.2	14.6*	-0.6	0.7	-10.0	-0.2	-1.4
COc1ccc(CC(=O)OCC(=O)NC2CCCCC2)cc1OC	-2.6	-6.6	20.4*	3.3	-0.1	2.2	-0.5	-2.2
Cc1ccc([N+](=O)[O-])cc1NC(=O)CSc1n[nH]c(-c2cccnc2)n1	-4.2	11.6	-2.5	-19.6	-0.7	-7.9	.	.
COc1ccc(N=c2ssnc2Cl)cc1	-0.2	10.3	-1.4	.	.	-8.5	.	.
CSc1cccc(NC(=O)C2CCN(S(=O)(=O)c3ccc(F)cc3)CC2)c1	-1.1	-4.2	-2.2	42.6	17.5	-0.6	.	.
COc1ccc(CC(N)c2csc(Nc3ccc(C(C)=O)cc3)n2)cc1 (stereo unspecified)	3.2	9.3	3.8	-4.2	19.2	-25.7	.	.
CN1C2CCC1CC(NC(=O)c1ccc(Cl)cc1)C2 (stereo unspecified)	-8.0	11.7	1.9	-28.5	7.1	-10.8	.	.
CC/C(=N\NC(=O)C1CCCC1)c1ccc(Br)cc1	-2.1	5.8	18.4*	-19.9	-2.5	10.0	-0.7	-2.5
CCCC(=O)Nc1cccc(-c2nc3ccccc3c(=O)o2)c1	1.1	-2.1	15.0*	-33.9	0.5	-2.0	-0.2	-1.3
Cc1cc(NS(=O)(=O)c2ccc(NC(=S)NC(=O)c3cccc(S(=O)(=O)N(C)C)c3)cc2)no1	-9.2	0.3	15.5*	-14.1	-0.5	6.2	-0.7	-4.1
O=C(C[n+]1ccc(/C=N/O)cc1)N(Cc1ccccc1)Cc1ccccc1	-10.0	-3.2	-2.0	-16.0	2.5	4.9	.	.
CS(=O)(=O)c1cnc(-c2ccccc2)nc1-c1ccccc1Cl	-7.8	-13.8	2.9	-12.3	11.2	15.4	.	.
Cc1ccc(C(=O)NCC(=O)N(C)Cc2ccccc2C)s1	5.2	13.1	19.4*	-24.4	0.7	-15.7	-0.7	-2.8
Cc1ccc(CNC(=O)COC(=O)c2cc3c(s2)CCC(C)C3)cc1 (stereo unspecified)	-6.3	3.4	0.7	-14.9	-0.8	-8.1	.	.
O=C(NNC(=S)NC(=O)c1ccc(F)cc1)c1ccncc1	-0.8	-4.2	-2.8	-7.3	6.3	1.1	.	.
COc1cccc(N2CCN(S(=O)(=O)c3ccc4nc(-c5ccccc5)[nH]c4c3)CC2)c1	-2.8	-3.2	16.0*	13.1	6.2	-10.8	-0.3	-1.5
O=C(Nc1nc2ccccc2s1)c1ccc(N2CCCCC2)c([N+](=O)[O-])c1	-6.9	1.3	49.3*	41.3	5.0	-4.3	-0.8	17.5*
CC(O)/C=C/c1ccc2ccccc2n1 (stereo unspecified)	-5.7	7.0	18.9*	10.7	10.0	-16.6	-0.1	1.1
COCCN1Cc2cc(C(=O)OC)c3c(c2C1=O)c1cc(OC)ccc1n3S(C)(=O)=O	.	.	.	-7.5	0.1	.	.	.
